ERAP1 inh – ERAP1 (human) enzyme inhibition; Q9NZ08; inhibition, % at 10.7 µM; recombinant ERAP1, Leu-AMC fluorescence, 60 min; AID 652197; 340,000 compounds, 0.15% hits;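 active = mean replicate inhibition of at least 30%, or all replicates individually reaching that 30% level; inactive = mean below 30% and not every replicate reaching it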;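 also: 0% = neutral control wells and 100% = L-leucinethiol positive control wells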
miR122 inh – inhibitors of miR-122 in Huh7 cells; Huh7 miR-122 Renilla luciferase sensor, 48 h; neutral wells = 0, positive control = 100; activation (reporter increase), % at 12.5 µM; 340,000 compounds, 0.3% hits;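 active = mean replicate activation score at least 90 and every replicate individually at or above 90; inconclusive = only one of the two criteria met; inactive = neither criterion met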;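 also: higher luciferase means less miR-122 activity so hits act as miR-122 inhibitors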
F508del corr – CFTR F508del correction in bronchial cells; activity (quench increase), % at 7.58 µM; AID 720511; 350,000 compounds, 0.36% hits; CFBE cells, YFP halide quenching; stimulated with forskolin plus potentiator P3; % fluorescence drop versus neutral controls;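 active = mean added fluorescence quench of at least 8% versus neutral control, with both replicates also reaching 8%; inconclusive = only one of the mean or replicate conditions met; inactive = mean below 8% and not both replicates reaching 8%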;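 also: cells transiently co-express mutant CFTR-F508del with the halide-sensitive YFP; corrector assay measuring rescue of mutant channel to the surface after 24 h compound exposure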
INS-1E GSIS act – GLuc luminescence reporter in INS-1E cells, primary screen for activators of glucose-dependent secretion of insulin | 370,000 compounds, 0.61% hits | activation, % at 16.6 µM | INS-1E GLuc reporter insulin secretion, 2-3 h;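 active = lowest replicate activation of at least 40%, so every replicate reaches that level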;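 also: 0% = median of neutral control wells and 100% = median of IBMX positive control wells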
DENV2 CPE – protects cells from dengue virus 2 cytopathic effect; DENV2-infected cells, cytopathic effect rescue, plate reader; CPE inhibition, % at 9.99 µM; 350,000 compounds, 1.7% hits; AID 651640; in the data active = CPE inhibition above about 20%, passing the limit was not always enough; inconclusive = no clear call, values can overlap the other calls; tested in BHK-21 cells;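 also: 0% = median of neutral control wells and 100% = median of positive control wells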
E-selectin induc – E-selectin induction on HUVECs; HUVEC E-selectin immunofluorescence imaging; normalized: neutral wells 0, TNF-alpha wells 100; activation, % at 7.58 µM; P16581; 260,000 compounds, 0.37% hits;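 active = mean E-selectin-positive cell signal at least 10% of the positive control, reached in at least 60% of replicates, without over 20% cell loss; inconclusive = no rule given, readout overlaps actives, possibly toxicity-flagged; inactive = the rest, including those meeting only one limit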
Target sequence (P16581 whole entry, looked up): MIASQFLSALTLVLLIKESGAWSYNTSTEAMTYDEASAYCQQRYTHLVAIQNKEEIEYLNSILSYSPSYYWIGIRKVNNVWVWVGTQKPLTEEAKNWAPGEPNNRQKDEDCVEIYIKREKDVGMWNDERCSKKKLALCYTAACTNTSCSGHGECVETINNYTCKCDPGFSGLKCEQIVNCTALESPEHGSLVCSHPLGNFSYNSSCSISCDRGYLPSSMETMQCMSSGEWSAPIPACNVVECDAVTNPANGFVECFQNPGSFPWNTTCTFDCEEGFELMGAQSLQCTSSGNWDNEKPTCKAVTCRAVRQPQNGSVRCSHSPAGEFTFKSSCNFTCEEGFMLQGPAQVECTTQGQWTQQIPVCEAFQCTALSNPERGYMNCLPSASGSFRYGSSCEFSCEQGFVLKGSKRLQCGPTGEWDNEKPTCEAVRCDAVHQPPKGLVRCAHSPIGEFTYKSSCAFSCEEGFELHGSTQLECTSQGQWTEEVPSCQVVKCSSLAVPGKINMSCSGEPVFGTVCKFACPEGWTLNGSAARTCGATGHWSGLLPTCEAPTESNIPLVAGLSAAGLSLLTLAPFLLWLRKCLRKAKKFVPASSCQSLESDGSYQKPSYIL
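Test system – human umbilical vein endothelial cells (HUVEC), E-selectin induction · Input – 3,000 HUVEC seeded per well · Buffer or medium – EGM-2, gelatin · Compound dosing – single-point compound dose · Detection – immunofluorescence imaging · Measure – percent E-selectin-positive cells · Controls – TNF-alpha high, DMSO low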
Active calls of the source: *; u = inconclusive; x = no result given; [ ] = remark or other dose. The list is not random: actives were taken first. Their share in the collection is about 2.6%.

SMILES	ERAP1 inh	miR122 inh	F508del corr	INS-1E GSIS act	DENV2 CPE	E-selectin induc
CC(/C=C/c1ccc(O)cc1)=NNc1ccccc1	-5	-1	18*	26	-2	0
COc1ccc(NC(=O)N(C)C[C@H]2Oc3ccc(NC(=O)C4CC4)cc3CC(=O)N([C@H](C)CO)C[C@@H]2C)cc1	0	-5[16.7 µM]	-3	23	24*	1
CN(C)CC(=O)N1[C@H](CO)[C@@H](c2ccc(C#CC3CCCCC3)cc2)[C@@H]1C#N	1	x	2	-7	19	0
O=C(NC1CCCC1)[C@H]1[C@H](CO)[C@H]2Cn3c(cccc3=O)[C@@H]1N2CC1CCCC1	0	5[16.7 µM]	-1	16	-3	0
C[C@@H]1COCn2nncc2CC[C@@H](Cc2ccccc2)C(=O)N1	x	x	x	12	x	x
CCCCn1c(N)c(N(CCC(C)C)C(=O)C2CC(=O)N(c3ccccc3OCC)C2)c(=O)[nH]c1=O (stereo not drawn)	0	x	2	11	66*	0
C[C@H](CO)N1C[C@H](C)[C@@H](CN(C)C(=O)C2CC2)Oc2cc(C#Cc3ccccc3)ccc2S1(=O)=O	-3	27[16.7 µM]	1	0	174*	0
O=C(Cc1ccncc1)NCC[C@H]1CC[C@H](NC(=O)Nc2ccc(F)cc2)[C@@H](CO)O1	-2	x	1	-1	1	1
O=C(NC1CCN(Cc2ccccc2)CC1)c1ccccc1	-5	-1	0	2	-6	1
N#C[C@H]1[C@@H](c2ccccc2-c2cccc(F)c2)[C@H](CO)N1C(=O)C1CCCC1	3	x	2	-14	-6	0
O=C(NCCN1CCC(n2c(=O)[nH]c3ccccc32)CC1)c1ccccc1	-6	x	6	10	20*	0
COCCNC(=O)c1cc2c(c(-c3cccc(-c4cccc(F)c4)c3)n1)[C@H](CCO)N([S@@](=O)C(C)(C)C)C2	-2	x	3	-20	2	1
O=C(C[C@@H]1C=C[C@H](NS(=O)(=O)c2ccccc2)[C@@H](CO)O1)NCc1ccncn1	1	x	-3	-3	7	0
CCN(c1ccccc1)c1nc(Cl)nc2c1cnn2C	-5	-7	4	46*	x	1
COc1ccc2c(c1)[C@H]1[C@H](CO2)[C@H](c2ccccc2)[C@]2(C)C(=O)Nc3ccc(Cl)cc3C(=O)N12	2	-8	-1	-47	33*	0
O=C([C@@H]1[C@@H](CO)[C@@H]2Cn3c(cccc3=O)[C@H]1N2C(=O)CC1CC1)N1CCCCC1	-4	x	x	7	148*	-1
C[C@@H]1CCCCO[C@@H](CN(C)C(=O)NC2CCCCC2)[C@H](C)CN([C@@H](C)CO)C(=O)c2cc(NS(=O)(=O)c3cn(C)cn3)ccc2O1	-1	3[16.7 µM]	1	-14	-6	0
Cc1ccc(S(=O)(=O)N[C@@H]2CC[C@@H](CCNC(=O)C3CCCC3)O[C@H]2CO)cc1	1	-20[16.7 µM]	1	9	-2	0
COc1ccc(OCC(=O)Nc2c(C(=O)N3CCN(C)CC3)oc3ccccc23)cc1	-6	6	-1	21	-3	x
C[C@@H]1CN([C@H](C)CO)C(=O)c2cc(NC(=O)Cn3cnnn3)ccc2O[C@H]1CN(C)Cc1ccc2c(c1)OCO2	2	-12[16.7 µM]	1	-1	21*	5
C[C@@H]1CN([C@@H](C)CO)C(=O)c2cc(NC(=O)Nc3ccc4c(c3)OCO4)ccc2O[C@@H]1CN(C)Cc1ccc2c(c1)OCO2	-1	18[16.7 µM]	-2	-10	42*	0
NC(=O)c1ncn([C@@H]2O[C@H](C(=O)N[C@H](Cc3ccccc3)C(=O)O)[C@@H](O)[C@H]2O)n1	1	x	2	44*	-6	0
CO/N=C/C(C#N)=C/c1cc(C(=O)c2ccccc2)cn1C	2	x	0	9	46*	x
Cc1ccc(C)c(C2NC(=O)c3ccccc3N2)c1 (stereo not drawn)	-14	x	8.8*	5	5	1
O=C1c2cccc3c(N4CCCCC4)ccc(c23)C(=O)N1c1cccc(O)c1	0	x	14*	6	9	0
SMILES	ERAP1 inh	miR122 inh	F508del corr	INS-1E GSIS act	DENV2 CPE	E-selectin induc
C[C@@H]1CN([C@H](C)CO)C(=O)c2cc(NS(=O)(=O)c3cccs3)ccc2O[C@@H](C)CCCCO[C@@H]1CN(C)C(=O)Cc1ccccc1	1	4[16.7 µM]	0	-25	-3	0
COc1cc(C(=O)OCCc2cc3ccccc3c(=O)o2)cc(OC)c1OC	-3	x	11*	16	-5	0
Cn1cnc([N+](=O)[O-])c1S(=O)(=O)Oc1ccccc1	4	x	2	54*	3	0
CN(c1ncnc(N)c1[N+](=O)[O-])C1CCCCC1	0	8	1	41*	-1	x
C[C@H](CO)N1C[C@H](C)[C@H](CN(C)S(=O)(=O)c2ccccc2)Oc2ncc(C#CC(C)(C)O)cc2C1=O	x	-6[16.7 µM]	-3	20	x	0
CC(=O)/C(C#N)=C1\NC(=O)C(Cc2ccccc2)S1 (stereo not drawn)	x	2	x	15	x	x
CO[C@@H]1CN(C)C(=O)c2ccc(NC(=O)Nc3ccccc3)cc2OC[C@@H](C)N(C(C)=O)C[C@H]1C	-1	x	-2	-2	26*	0
CCOCCCNC(=O)c1cc2c(s1)-c1ccccc1SC2	-2	0	-1	5	1	0
CC(=O)c1ccc(NS(=O)(=O)c2c(C)cc(C)cc2C)cc1	-2	152*	0	5	4	-2
CC1CCN(C(=O)COC(=O)CNC(=O)c2ccccc2F)CC1	0	-6	1	1	69*	x
C[C@@H]1CCCCO[C@H](CN(C)CC2CCCCC2)[C@@H](C)CN([C@H](C)CO)C(=O)c2cc(NC(=O)CCCCCC(=O)Nc3ccccc3N)ccc2O1	x	x	x	-5	x	0
O=C(c1ccccc1)N1CC(=O)N2[C@H](CO)[C@@H](c3ccc(C#Cc4ccccc4)cc3)[C@@H]2C1	1	x	1	-14	21*	-1
Cc1ccc(S(=O)(=O)N(C)C[C@H]2OCCCC[C@@H](C)Oc3ccc(NC(=O)Nc4ccc(C(F)(F)F)cc4)cc3C(=O)N([C@@H](C)CO)C[C@H]2C)cc1	4	-4[16.7 µM]	1	21	24*	x
O=C(Nc1nnc([C@@H]2C[C@H](O)[C@@H](CO)O2)s1)c1ccccc1Cl	1	1	-4	x	6	1
CNC[C@@H]1Oc2ccc(NC(=O)C3CC3)cc2CC(=O)N([C@@H](C)CO)C[C@@H]1C	x	-2[16.7 µM]	-1	-4	x	0
CCOc1cc(C)c(C(C)C)cc1S(=O)(=O)NCc1ccccn1	x	104*	x	x	x	x

From PubChem
